Screening results (PubChem BioAssay)
Hits are enriched below; roughly 5.5% of the tested compounds scored in any of these assays.
STAT1 inh: inhibitors of IFN-gamma induced STAT1 signaling. NIH 3T3 STAT1-luciferase reporter, luminescence. inhibition, % at 5.5 µM. hit rate 0.35% among 200,000;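 active = inhibition above a set limit, the mean inhibition across all tested compounds plus 3 SD, cut at about 34% in these data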;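 note: 0% = IFN-gamma with DMSO and 100% = IFN-gamma with 300 µM nifuroxazide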
STAT1 activator: activators of IFN-gamma induced STAT1 signaling; AID 932; activation (% of control), % at 5.5 µM; hit rate 2.6% among 200,000; NIH 3T3 STAT1-luciferase reporter, luminescence; 100% = IFN-gamma alone, no compound;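 active = activation above the screen-wide mean activation plus 3 SD, cut at about 130% in these data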;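 note: raw ratio to IFN-gamma control signal so 100% means no change and 0% no light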
STAT3 act: STAT3 signaling activation | AID 871 | activation (% of control), % at 5.6 µM | U3A cells, IL-6 STAT3-luciferase reporter, luminescence; 100% = signal with IL-6 EC80 alone | hit rate 0.91% among 190,000;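 active = activation above the screen-wide mean of compound activation plus 3 SD, cut at about 130% in these data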;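 note: 0% = background luminescence of wells with medium and substrate only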
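Detection: reporter luminescence signal / Assay system: STAT1-lacking human U3A cells, STAT3 luciferase reporter / Incubation: compound pre-incubation 1 h before IL-6, then 6 h stimulation at 37 °C / Control set: IL-6-only high control / Read-out: % activation relative to IL-6 control / Probe or stimulus: Interleukin-6, 33 ng/mL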
KCC2 mod: modulates chloride dependent transport by human KCC2; Q9H2X9; KCC2 cells, thallium flux FluoZin-2 fluorescence; B-score of Tl+ flux slope (higher = more flux/activation; lower = inhibition) at 10 µM; hit rate 2.2% among 190,000; AID 1456;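 active = thallium flux slope and its plate-corrected score both differing from the plate sample mean at a set confidence after two filtering rounds, in either direction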;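 note: slope of fluorescence scaled to starting intensity during 10 to 20 s after thallium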
HSV augment: HSV replication enhancement; hit rate 0.005% among 220,000; AID 1956; HSV replication augmentation in cells, fold increase; maximum fold increase; in the data active = maximum fold increase above about 1.5; inconclusive = no clear call, values can overlap the other calls; tested in PC3 cells
STAT3 inh: STAT3 signaling inhibition | U3A cells, IL-6 STAT3-luciferase reporter, luminescence; host cell line lacks STAT1 | inhibition, % at 5.5 µM | hit rate 0.89% among 190,000 | AID 862;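 active = inhibition above the mean inhibition across all screened compounds plus 3 SD, cut at about 44% in these data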;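 note: 0% = DMSO only wells and 100% = 100 µM nifuroxazide control wells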
KCC2 sec1: KCC2 (human) modulation, secondary assay; shares compounds with KCC2 mod; HEK293-KCC2, thallium flux, FluoZin2 fluorescence; hits give high values; normalised thallium flux (F/F0 slope) at 10 µM; hit rate 15% among 3,700; AID 1713;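 active = thallium flux slope above the same plate's solvent-only control mean plus 3 SD; inconclusive = the two replicate wells disagree; inactive = no significant difference from solvent-only control wells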
KCC2 bumet counter: bumetanide-insensitive thallium flux in KCC2 cells with ouabain, counter-screen | shares compounds with KCC2 mod | HEK293-KCC2 + bumetanide/ouabain, thallium flux FluoZin2; hits give high values | normalized thallium flux at 10 µM | hit rate 49% among 3,700;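 active = thallium entry rate above the same plate's blocked-transporter control wells by more than 3 SD; inconclusive = the two repeat wells disagree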;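 note: raw slope of fluorescence over initial fluorescence between 10 and 20 s after thallium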
KCC2 secondary2: confirmation of human KCC2 transport modulators; HEK293-KCC2, thallium flux FluoZin2 fluorescence; actives lie on both sides; F/F0 rise rate, 10–20 s post-thallium; normalized thallium flux at 10 µM; AID 1715; hit rate 23% among 3,700; shares compounds with KCC2 mod;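 active = thallium flux slope more than 3 SD above or below the plate's solvent-only control mean, mostly below; inconclusive = the two repeat wells disagreed; inactive = no significant shift from solvent-only controls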;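 note: raw slope with 0.1% DMSO as baseline and bumetanide as block control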
HEK counter1: counter-screen for KCC2 modulators: effect in parental HEK293 cells; shares compounds with KCC2 mod; thallium flux FluoZin2, ouabain; baseline-ratio fluorescence slope, 10–20 s after thallium; thallium flux rate (normalised fluorescence) at 10 µM; hit rate 46% among 3,700;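 active = thallium flux rate significantly above the same plate's solvent-only control wells, beyond their mean plus 3 SD; inconclusive = the two replicate wells gave conflicting results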
KCC2 ouabain: KCC2 (human) modulation, ouabain retest. AID 1717. hit rate 48% among 3,700. HEK293-KCC2, thallium flux FluoZin2 fluorescence; bidirectional: low = inhibitor, high = activator. shares compounds with KCC2 mod. raw Tl+ flux slope (below DMSO = inhibition, above = activation) at 10 µM;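 active = thallium flux slope beyond 3 SD from same-plate DMSO control mean in most replicates, usually higher, sometimes lower; inconclusive = repeat tests gave conflicting results; inactive = no significant difference from controls in most replicates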;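 note: slope of initial-normalized fluorescence between seconds 10 and 20 after thallium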
HEK293 Tl flux2: parental HEK flux effect, counter-screen 2 | shares compounds with KCC2 mod | HEK293 parental, thallium flux FluoZin-2 fluorescence slope | thallium flux slope at 10 µM | hit rate 33% among 3,700 | AID 1718;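 active = thallium flux slope above the same plate's solvent-control mean plus 3 SD in both duplicate wells; inconclusive = duplicate wells that disagreed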;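 note: run without ouabain in cells lacking the KCC2 cotransporter; slope of fluorescence scaled to its starting value between 10 and 20 s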
* marks the source's active call; other numbers are inactive results; i = inactive; ? = inconclusive; / = no result shown.

SMILES	STAT1 inh	STAT1 activator	STAT3 act	KCC2 mod	HSV augment	STAT3 inh	KCC2 sec1	KCC2 bumet counter	KCC2 secondary2	HEK counter1	KCC2 ouabain	HEK293 Tl flux2
CCc1ccc(N(CC(=O)Nc2nc3ccc(C)cc3s2)S(=O)(=O)c2c(C)noc2C)cc1	-7	107	100	/	i	4	/	/	/	/	/	/
Cc1ccc(Cn2nnc3c(=O)n(CC(=O)N4CCN(c5ccccc5)CC4)cnc32)cc1	6	94	93	-3.2*	i	11	0.0075	0.0059	0.031	0.0064	?	0.0095
CC1(C)C2CC[C@]3(C)C(CC=C4[C@@H]5C[C@@](C)(CO)[C@@H](O)C[C@]56C[C@@H](OC6=O)[C@]43C)[C@@]2(C)CC[C@@H]1O (some centres undefined)	/	/	/	/	i	/	/	/	/	/	/	/
C(=N\Nc1nc2ccccc2s1)/c1ccccn1	/	/	/	6.9*	i	/	0.0086	?	0.032	?	0.02	0.012
N#C/C(=N\Nc1cccc(Cl)c1)C(=O)c1ccccc1	7	94	95	-2.5	i	12	/	/	/	/	/	/
COc1ccc(C)cc1NC(=O)C1CC(=O)N(Cc2ccco2)C1 (centres undefined)	3	97	101	-0.04	i	8	/	/	/	/	/	/
CSc1ccccc1NC(=S)N/N=C/c1cccn1Cc1cccc(C)c1	4	97	101	/	i	5	/	/	/	/	/	/
COc1ccc(-n2c(-c3ccc(Br)cc3)c[n+]3c2CCC3)cc1	21	79	83	1.1	i	22	/	/	/	/	/	/
CC(C)(C)N(Cc1ccccc1)C(=O)CSc1nnc(CNc2ccc(F)cc2)o1	3	96	103	-5.3*	i	-3	0.0062	0.006	0.029	0.0072	0.013*	0.012
COc1ccc(OC)c(NC(=O)Cc2nn(C)c(=O)c3ccccc23)c1	16	92	72	0.71	i	36	/	/	/	/	/	/
Cc1onc(-c2c(F)cccc2Cl)c1C(=O)N=C(N)N1CCCC1	/	/	/	0.017	i	/	/	/	/	/	/	/
O=c1[nH]c(CSc2ncnc3sc(-c4ccccc4)cc23)nc2ccccc12	/	/	/	27*	i	/	0.0069	0.024*	0.031	0.021*	0.032*	0.014*
CN(CC(=O)Nc1ccc(Cl)cc1)CC(=O)Nc1cc(Cl)ccc1C#N	6	93	114	-0.34	i	-12	/	/	/	/	/	/
Cc1ccc(S(=O)(=O)NCCc2ccncc2)cc1C	3	95	103	1.7	i	7	/	/	/	/	/	/
CC1Cc2ccccc2N1C(=O)CN(C)S(=O)(=O)c1cccc2cccnc12 (centres undefined)	-10	109	104	/	i	4	0.0056	0.0055	0.023*	0.0072	?	0.01
CCN(CC(=O)Nc1ccc(C)c(F)c1)CC(=O)NC(C)(C)C	3	95	103	-0.5	i	2	/	/	/	/	/	/
CCOc1ccc(Nc2n[nH]c(=S)s2)cc1	-16	115	107	-5.3*	i	-14	?	0.0053	0.02*	0.0083	?	0.011
CCOC(=O)c1[nH]c(C=O)c(C(=O)OCC)c1C	-7	106	106	26*	i	-5	0.0059	0.051*	0.04*	0.029*	0.044*	0.031*
CCCCN(CC)S(=O)(=O)c1ccc(C(=O)Nc2nnc(-c3cccs3)o2)cc1	-2	102	101	23*	i	3	0.016*	0.075*	0.029	0.036*	0.05*	0.011*
CCn1c(SCc2nc(-c3ccccc3)no2)nnc1-c1cccs1	-8	113	91	/	i	11	0.0084	0.0045	0.031	0.007	0.016*	?
CCCCn1c(SCC(=O)NCc2ccco2)nc2ccc(N3CCOCC3)cc2c1=O	-1	102	100	2.3	i	4	/	/	/	/	/	/
Cc1ccc(/C=N/Nc2ncc(Cl)cc2Cl)s1	-27	125	88	-0.43	i	21	/	/	/	/	/	/
C(=N\NC1=Nc2cccc3cccc1c23)/c1ccccn1	-89	182*	157*	-4.4*	i	-56	?	0.005	0.027	0.0061	0.016*	0.0094
COc1cc(C2Nc3ccc4ncccc4c3C3=C2C(=O)CCC3)ccc1O (centres undefined)	-12	109	91	1	i	15	/	/	/	/	/	/
CN(CC(=O)N1CCN(Cc2ccccc2)CC1)S(=O)(=O)c1cccc2nsnc12	-1	99	111	-3.2*	i	-8	0.0065	0.0044	0.02*	0.0069	0.013*	0.01
SMILES	STAT1 inh	STAT1 activator	STAT3 act	KCC2 mod	HSV augment	STAT3 inh	KCC2 sec1	KCC2 bumet counter	KCC2 secondary2	HEK counter1	KCC2 ouabain	HEK293 Tl flux2
O=C(CSc1nc2ncccc2[nH]1)c1cccc([N+](=O)[O-])c1	-3	103	91	0.0068	i	12	/	/	/	/	/	/
NC(=O)NC(CCC(=O)O)C(=O)O (centres undefined)	/	/	/	/	i	/	/	/	/	/	/	/
NC(=O)/C(=N\OC(=O)c1ccco1)c1nc(-c2ccc(Br)cc2)cs1	-12	111	100	3.7*	i	3	0.0075	0.013*	0.025*	0.011*	0.018	0.0087
O=C(CN1CCN(c2ccccc2F)CC1)c1c[nH]c2ccccc12	1	99	120	-4.3*	/	-17	0.0092	0.0061	0.032	0.0078	0.023	0.011*
CN(C)c1ccc(C(=O)Nc2nnc(-c3ccc(Cl)cc3)o2)cc1	0	101	105	20*	i	-6	0.007	0.06*	0.046*	0.054*	0.051*	0.026*
COc1ccc2c(c1)C(C)=CC(C)(C)N2C(=O)CSc1nnc(-c2ccc(C)cc2)o1	2	98	99	-0.66	i	5	/	/	/	/	/	/
COc1ccc(CCN=C(N)NS(=O)(=O)c2cccs2)cc1	4	97	102	-0.44	i	3	/	/	/	/	/	/
CC(C)C(=O)NC(=S)N1CCc2ccccc21	6	95	112	5.2*	i	-10	0.0067	0.021*	?	0.018*	0.028*	0.017*
